For one assay, the target named is T1, COX-1 (Ovis aries, UniProt P05979).
T1 sequence (P05979 25-600): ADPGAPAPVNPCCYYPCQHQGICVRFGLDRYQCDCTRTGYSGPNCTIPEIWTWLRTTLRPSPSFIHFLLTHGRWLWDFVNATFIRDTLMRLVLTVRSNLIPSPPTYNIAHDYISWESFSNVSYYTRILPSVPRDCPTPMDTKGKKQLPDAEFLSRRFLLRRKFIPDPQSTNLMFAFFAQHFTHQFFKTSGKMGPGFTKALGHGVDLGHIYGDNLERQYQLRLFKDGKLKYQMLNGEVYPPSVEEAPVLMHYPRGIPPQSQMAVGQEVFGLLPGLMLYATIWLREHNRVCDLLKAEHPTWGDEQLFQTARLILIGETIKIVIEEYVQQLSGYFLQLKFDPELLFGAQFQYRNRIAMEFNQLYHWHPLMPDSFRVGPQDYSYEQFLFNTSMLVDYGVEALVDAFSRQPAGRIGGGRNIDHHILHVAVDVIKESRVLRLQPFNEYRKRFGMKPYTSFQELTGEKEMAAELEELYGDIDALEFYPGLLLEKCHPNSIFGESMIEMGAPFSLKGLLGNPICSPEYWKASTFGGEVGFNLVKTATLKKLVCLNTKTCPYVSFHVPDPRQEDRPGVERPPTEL
Nature of the assay: In vitro COX-1 inhibition. It counts as biochemical.

A further assay has as its target T2, COX-2 (Homo sapiens, UniProt P35354).
T2 sequence (P35354 18-604): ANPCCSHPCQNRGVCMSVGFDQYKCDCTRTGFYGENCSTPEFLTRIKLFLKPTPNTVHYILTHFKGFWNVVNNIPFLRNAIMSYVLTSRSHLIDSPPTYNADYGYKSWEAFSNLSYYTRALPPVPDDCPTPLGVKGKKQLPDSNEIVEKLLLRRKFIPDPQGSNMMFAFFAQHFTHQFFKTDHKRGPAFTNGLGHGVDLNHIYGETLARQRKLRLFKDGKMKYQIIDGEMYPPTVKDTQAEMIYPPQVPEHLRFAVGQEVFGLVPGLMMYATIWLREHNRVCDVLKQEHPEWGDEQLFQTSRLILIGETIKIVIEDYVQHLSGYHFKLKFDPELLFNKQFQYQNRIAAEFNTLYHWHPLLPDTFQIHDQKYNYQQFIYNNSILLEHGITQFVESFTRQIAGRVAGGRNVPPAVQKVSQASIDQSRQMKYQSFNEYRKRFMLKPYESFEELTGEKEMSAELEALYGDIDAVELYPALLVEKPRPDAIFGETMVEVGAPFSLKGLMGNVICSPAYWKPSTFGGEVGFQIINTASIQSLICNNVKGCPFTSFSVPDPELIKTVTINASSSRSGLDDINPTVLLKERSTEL
Nature of the assay: biochemical. To be noted: for COX-2 S.I.: in vitro COX-2 selectivity index, IC50 (COX-1)/IC50 (COX-2).

Another assay concerns normal fibroblast F180. Put plainly: MTT cell viability assay, F180. Type of assay: cell-based. The note with it: F180, 48 h, read-out: F180 IC50. For orientation: Formazan colour is commonly taken as a measure of viable cells.
The subject of the next assay is MCF7 breast cells. Put plainly: Apoptosis by Annexin-V-FITC/PI flow cytometry. Type of assay: cell-based, human. To be noted: for Apoptosis Early / Apoptosis Late / Apoptosis Total / Necrosis: compound at its IC50, 24 h; for late apoptosis increase compared to control: control 0.27% (late); for early apoptosis increase compared to control: control 0.41% (early). The gist of the method: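 MCF7 breast cells were treated with the test compound for 24 h, then collected and rinsed twice with PBS. They were stained with Annexin-V-FITC plus propidium iodide for 30 min at room temperature in the dark. Analysis on a FACS Calibur flow cytometer gave early apoptotic, late apoptotic and necrotic fractions, compared against untreated control.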
(In general: In flow cytometry, cells or beads pass a laser one at a time.)

Assay [1] has as its system Hep3b hepatocellular carcinoma cell line. Nature of the assay: MTT cell viability assay, HEP-3B. It counts as cell-based. To be noted: Homo sapiens, 48 h, read-out: HEP-3B IC50.
In assay [2] the test system is MCF7 human breast adenocarcinoma cell line. Put plainly: MTT cell viability assay, MCF-7. Type of assay: cell-based. The note with it: MCF7, 48 h, read-out: MCF-7 IC50.
For assay [3], the system named is A549 non-small cell lung cancer. Nature of the assay: MTT cell viability assay, A549. Type of assay: cell-based. The note with it: Homo sapiens, A549, 48 h, read-out: A549 IC50.
Another assay has as its target B-RAF^V600E (Homo sapiens, UniProt P15056, V600E). Put plainly: B-RAF^V600E Kinase Assay Kit. Type of assay: biochemical.
The next assay deals with EGFR (Homo sapiens, UniProt P00533). Nature of the assay: EGFR Kinase Assay Kit. Type of assay: biochemical. The gist of the method:
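Kinase kit assay. Each well held kinase buffer with DTT, ATP, and Poly(Glu:Tyr 4:1) PTK substrate (10 mg/ml stock). Test compound was added, and diluted EGFR enzyme started the reaction. Incubated 40 min at 30 °C, then Kinase-Glo Max reagent for 15 min at room temperature, and luminescence read. Controls were no-inhibitor wells and enzyme-free blanks.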

The next assay relates to breast MCF7 cells. Put plainly: Cell cycle analysis by flow cytometry. It counts as cell-based, human. The note with it: for cell cycle arrest phase: compound at its IC50; for %G0-G1 / %G2-M / %S: compound at its IC50, 24 h. Put shortly:
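MCF7 breast cells were exposed to the test compound for 24 h, then rinsed with PBS, centrifuged and fixed in 70% ethanol. After a PBS wash they were suspended in 0.1 mg/mL RNase and stained with propidium iodide. Flow cytometry on a FACS Calibur measured DNA content to give G0/G1, S and G2/M distribution against negative control.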

The target of a further assay is T3, aromatase (CYP19A) (Homo sapiens, UniProt P11511).
T3 sequence (P11511 1-503): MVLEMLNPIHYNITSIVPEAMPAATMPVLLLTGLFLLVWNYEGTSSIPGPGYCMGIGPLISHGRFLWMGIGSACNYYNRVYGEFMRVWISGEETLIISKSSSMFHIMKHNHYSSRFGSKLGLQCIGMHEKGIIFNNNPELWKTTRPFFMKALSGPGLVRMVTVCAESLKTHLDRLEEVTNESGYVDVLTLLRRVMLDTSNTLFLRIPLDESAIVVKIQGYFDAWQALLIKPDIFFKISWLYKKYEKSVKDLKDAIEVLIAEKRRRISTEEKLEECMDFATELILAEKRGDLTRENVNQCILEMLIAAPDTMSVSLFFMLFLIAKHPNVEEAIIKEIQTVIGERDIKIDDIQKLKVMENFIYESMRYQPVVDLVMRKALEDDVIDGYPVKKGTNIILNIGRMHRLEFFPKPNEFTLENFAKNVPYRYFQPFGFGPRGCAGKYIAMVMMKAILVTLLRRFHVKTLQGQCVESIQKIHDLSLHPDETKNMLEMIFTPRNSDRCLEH
Put plainly: Aromatase. Type of assay: biochemical.

Chain of EGFR (P00533 25-1210): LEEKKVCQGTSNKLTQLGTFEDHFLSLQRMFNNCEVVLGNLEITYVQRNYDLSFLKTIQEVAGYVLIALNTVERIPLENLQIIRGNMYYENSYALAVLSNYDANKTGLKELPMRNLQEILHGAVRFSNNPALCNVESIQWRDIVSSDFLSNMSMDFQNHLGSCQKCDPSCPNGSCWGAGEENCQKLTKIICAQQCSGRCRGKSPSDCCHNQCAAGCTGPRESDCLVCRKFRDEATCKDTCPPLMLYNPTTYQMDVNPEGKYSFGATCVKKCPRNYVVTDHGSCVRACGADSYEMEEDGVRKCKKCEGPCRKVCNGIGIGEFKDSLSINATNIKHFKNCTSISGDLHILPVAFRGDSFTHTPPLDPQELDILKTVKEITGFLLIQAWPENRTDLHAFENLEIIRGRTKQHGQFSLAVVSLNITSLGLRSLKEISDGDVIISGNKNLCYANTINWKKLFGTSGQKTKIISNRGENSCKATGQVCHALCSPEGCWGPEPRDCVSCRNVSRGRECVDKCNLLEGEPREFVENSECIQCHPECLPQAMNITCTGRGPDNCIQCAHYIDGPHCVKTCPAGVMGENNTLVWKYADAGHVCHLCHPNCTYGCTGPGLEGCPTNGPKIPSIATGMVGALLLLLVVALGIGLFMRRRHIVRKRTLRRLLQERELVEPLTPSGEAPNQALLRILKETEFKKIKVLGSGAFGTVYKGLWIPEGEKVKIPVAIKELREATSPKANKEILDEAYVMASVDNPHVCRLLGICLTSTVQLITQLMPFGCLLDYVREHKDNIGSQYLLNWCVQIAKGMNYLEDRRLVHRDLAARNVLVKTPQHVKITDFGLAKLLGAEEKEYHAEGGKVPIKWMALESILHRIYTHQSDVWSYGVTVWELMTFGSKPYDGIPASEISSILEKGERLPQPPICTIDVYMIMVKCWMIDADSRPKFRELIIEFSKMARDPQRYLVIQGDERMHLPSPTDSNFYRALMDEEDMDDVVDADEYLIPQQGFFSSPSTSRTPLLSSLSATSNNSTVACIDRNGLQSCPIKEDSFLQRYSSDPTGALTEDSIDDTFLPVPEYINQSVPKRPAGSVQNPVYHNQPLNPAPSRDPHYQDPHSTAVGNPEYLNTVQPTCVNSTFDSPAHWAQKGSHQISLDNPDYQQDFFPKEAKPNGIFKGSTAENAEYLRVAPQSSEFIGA
Chain of B-RAF^V600E (P15056 whole entry V600E): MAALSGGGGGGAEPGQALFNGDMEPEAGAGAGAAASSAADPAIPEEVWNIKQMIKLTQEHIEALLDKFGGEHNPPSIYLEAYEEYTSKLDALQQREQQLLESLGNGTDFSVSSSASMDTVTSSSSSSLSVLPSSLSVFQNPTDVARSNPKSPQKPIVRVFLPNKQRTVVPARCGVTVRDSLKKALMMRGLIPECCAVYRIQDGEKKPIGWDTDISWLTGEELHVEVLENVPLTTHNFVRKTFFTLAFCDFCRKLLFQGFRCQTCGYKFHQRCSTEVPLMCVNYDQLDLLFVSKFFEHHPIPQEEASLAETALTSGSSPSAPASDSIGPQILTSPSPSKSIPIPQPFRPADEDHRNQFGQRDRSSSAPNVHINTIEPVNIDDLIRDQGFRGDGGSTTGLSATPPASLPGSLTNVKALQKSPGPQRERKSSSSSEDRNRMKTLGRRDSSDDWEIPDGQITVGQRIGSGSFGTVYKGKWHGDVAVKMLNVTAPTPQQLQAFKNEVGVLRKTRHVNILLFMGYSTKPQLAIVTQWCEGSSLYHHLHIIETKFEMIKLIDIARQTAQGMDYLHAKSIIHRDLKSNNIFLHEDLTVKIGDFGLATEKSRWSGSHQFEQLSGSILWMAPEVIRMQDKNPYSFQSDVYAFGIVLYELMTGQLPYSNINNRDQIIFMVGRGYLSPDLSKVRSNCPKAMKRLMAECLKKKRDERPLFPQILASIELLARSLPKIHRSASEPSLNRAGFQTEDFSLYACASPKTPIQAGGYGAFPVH

On to `COc1ccc(-n2c(SC/C(=N/O)c3ccccc3)nnc2-c2nnn(-c3ccc(S(N)(=O)=O)cc3)c2C)cc1` [Compound 19g, (E)-4-(4-(5-((2-(hydroxyimino)-2-phenylethyl)thio)-4-(4-methoxyphenyl)-4H-1,2,4-triazol-3-yl)-5-methyl-1H-1,2,3-triazol-1-yl)benzenesulfonamide], for which 4.76 ± 0.034 µM corresponded to half-maximal inhibition on COX-1 (IC50). Besides, at COX-2, the IC50 (as a rule, the concentration that inhibits the measured activity by half) stood at 0.394 ± 0.031 µM and the “COX-2 S.I.” value is on record as 12.08.

For the compound `COc1ccc(/C(CSc2nnc(-c3nnn(-c4ccc(S(N)(=O)=O)cc4)c3C)n2-c2ccccc2)=N\O)cc1` [Compound 19c, (E)-4-(4-(5-((2-(hydroxyimino)-2-(4-methoxyphenyl)ethyl)thio)-4-phenyl-4H-1,2,4-triazol-3-yl)-5-methyl-1H-1,2,3-triazol-1-yl)benzenesulfonamide], the IC50 with normal fibroblast F180 worked out at 15.4 µM. The midpoint of inhibition against COX-1, the IC50, lay at 10.7 ± 0.025 µM. Moreover, in the assay with MCF7 breast cells, the “Apoptosis Early” value is reported as 21.85%, the “Apoptosis Late” value was found to be 12.36%, the “Apoptosis Total” value was determined as 41.55 and the Necrosis is reported as 7.34%. Moreover, in the assay on MCF7 breast cells, the “late apoptosis increase compared to control” value worked out at 45.77 fold and the “early apoptosis increase compared to control” value was 53.29 fold. In addition, on COX-2, the IC50 turned out to be 0.309 ± 0.041 µM and the “COX-2 S.I.” value is listed as 34.62. Besides, in assay [1], the IC50 lay in the range of 4.5 to 14 µM. Also, the IC50 in assay [2] turned out to be 14 µM. Besides, in assay [3], the IC50 is 4.5 µM. In addition, the midpoint of inhibition on B-RAF^V600E, the IC50, lay at 0.09 µM. For the same compound, the IC50 on EGFR turned out to be 0.112 µM. For the same compound, in the assay with breast MCF7 cells, the “cell cycle arrest phase” value is reported as “cell cycle arrest at G2/M phase”, the “%G0-G1” value came to 37.88%, the “%G2-M” value was determined as 26.98% and the “%S” value worked out at 35.14%. The compound also showed an IC50 against aromatase (CYP19A) of 22.4 µM.

As to `CNC(=O)c1cc(Oc2ccc(NC(=O)Nc3ccc(Cl)c(C(F)(F)F)c3)cc2)ccn1` [Sorafenib, sorafenib, reference compound], in [1], the IC50 came out at 3.5 µM.

With `Cc1c(-c2nnc(SC/C(=N/O)c3ccc(Cl)cc3)n2-c2ccccc2)nnn1-c1ccc(S(N)(=O)=O)cc1` [Compound 19d, (E)-4-(4-(5-((2-(4-chlorophenyl)-2-(hydroxyimino)ethyl)thio)-4-phenyl-4H-1,2,4-triazol-3-yl)-5-methyl-1H-1,2,3-triazol-1-yl)benzenesulfonamide], the IC50 against COX-1 stood at 4.63 ± 0.023 µM; against COX-2, 0.437 ± 0.037 µM. The “COX-2 S.I.” value at COX-2 amounted to 10.59.

Consider `COc1ccc(-n2c(SC/C(=N/O)c3ccc(Cl)cc3)nnc2-c2nnn(-c3ccc(S(N)(=O)=O)cc3)c2C)cc1` [Compound 19j, (E)-4-(4-(5-((2-(4-chlorophenyl)-2-(hydroxyimino)ethyl)thio)-4-(4-methoxyphenyl)-4H-1,2,4-triazol-3-yl)-5-methyl-1H-1,2,3-triazol-1-yl)benzenesulfonamide], for which the IC50 against COX-1 came to 3.43 ± 0.026 µM; at COX-2 it was 0.397 ± 0.025 µM; in assay [1], 4.5 µM. The “COX-2 S.I.” value on COX-2 came to 8.63.

On COX-1, `Cc1c(-c2nnc(SC/C(=N/O)c3ccccc3)n2-c2ccccc2)nnn1-c1ccc(S(N)(=O)=O)cc1` [Compound 19a, (E)-4-(4-(5-((2-(hydroxyimino)-2-phenylethyl)thio)-4-phenyl-4H-1,2,4-triazol-3-yl)-5-methyl-1H-1,2,3-triazol-1-yl)benzenesulfonamide] returned a half-inhibitory concentration (IC50) of 4.84 ± 0.02 µM. On COX-2, inhibition was half-maximal at 0.343 ± 0.07 µM (IC50) and the “COX-2 S.I.” value turned out to be 14.11.

In the case of `COc1ccc(-n2c(SC/C(=N/O)c3ccc(C)cc3)nnc2-c2nnn(-c3ccc(S(N)(=O)=O)cc3)c2C)cc1` [Compound 19h, (E)-4-(4-(5-((2-(hydroxyimino)-2-(p-tolyl)ethyl)thio)-4-(4-methoxyphenyl)-4H-1,2,4-triazol-3-yl)-5-methyl-1H-1,2,3-triazol-1-yl)benzenesulfonamide], the IC50 with normal fibroblast F180 is 11.3 µM. The IC50 against COX-1 amounted to 8.6 ± 0.027 µM. Moreover, in the assay with MCF7 breast cells, the “Apoptosis Early” value was 22.54%, the “Apoptosis Late” value is on record as 14.91%, the “Apoptosis Total” value worked out at 42.21 and the Necrosis came to 4.76%. In the assay on MCF7 breast cells, the “late apoptosis increase compared to control” value came to 55.22 fold and the “early apoptosis increase compared to control” value is 54.97 fold. Besides, at COX-2, the IC50 was 0.309 ± 0.071 µM and the “COX-2 S.I.” value is on record as 27.83. In addition, the IC50 in assay [2] was found to be 15 µM. In assay [3], the IC50 is 4 µM. This compound came in with an IC50 against B-RAF^V600E of 0.07 µM. This compound returned an IC50 against EGFR of 0.169 µM. In addition, in the assay with breast MCF7 cells, the “cell cycle arrest phase” value is given as “cell cycle arrest at G2/M phase”, the “%G0-G1” value is given as 45.44%, the “%G2-M” value came out at 26.39% and the “%S” value was determined as 28.17%. The compound also returned an IC50 against aromatase (CYP19A) of 22.7 µM.

On to `COC(=O)N[C@@H](C)CNc1nccc(-c2cn(C(C)C)nc2-c2cc(Cl)cc(NS(C)(=O)=O)c2F)n1` [Encorafenib, encorafenib, reference compound], for which, at EGFR, the IC50 was 0.037 µM.

Turning to `COc1cccc2c1C(=O)c1c(O)c3c(c(O)c1C2=O)C[C@@](O)(C(=O)CO)C[C@@H]3O[C@H]1C[C@H](N)[C@H](O)[C@H](C)O1` [Doxorubicin, doxorubicin, reference compound], the IC50 stood at 4.28 µM with normal fibroblast F180 and 0.3 µM in assay [2].

On COX-1, `COc1ccc(/C(CSc2nnc(-c3nnn(-c4ccc(S(N)(=O)=O)cc4)c3C)n2-c2ccc(OC)cc2)=N\O)cc1` [Compound 19i, (E)-4-(4-(5-((2-(hydroxyimino)-2-(4-methoxyphenyl)ethyl)thio)-4-(4-methoxyphenyl)-4H-1,2,4-triazol-3-yl)-5-methyl-1H-1,2,3-triazol-1-yl)benzenesulfonamide] displayed an IC50 of 4.6 ± 0.048 µM. On COX-2, half-maximal inhibition (IC50) required 0.363 ± 0.061 µM and the “COX-2 S.I.” value is reported as 12.67.

`Cc1ccc(/C(CSc2nnc(-c3nnn(-c4ccc(S(N)(=O)=O)cc4)c3C)n2-c2ccccc2)=N\O)cc1` [Compound 19b, (E)-4-(4-(5-((2-(hydroxyimino)-2-(p-tolyl)ethyl)thio)-4-phenyl-4H-1,2,4-triazol-3-yl)-5-methyl-1H-1,2,3-triazol-1-yl)benzenesulfonamide]: at COX-1, it took 4.42 ± 0.021 µM to reach half-maximal inhibition (IC50). Besides, at COX-2, the IC50 was found to be 0.485 ± 0.048 µM and the “COX-2 S.I.” value is 9.11.

These data come from publication PMC11003496 (Journal of Enzyme Inhibition and Medicinal Chemistry, 2023).
